Results from different studies.
Target: TGF-beta receptor type-1 (TGFBR1, Homo sapiens, UniProt P36897)
One construct used (P36897 34-503): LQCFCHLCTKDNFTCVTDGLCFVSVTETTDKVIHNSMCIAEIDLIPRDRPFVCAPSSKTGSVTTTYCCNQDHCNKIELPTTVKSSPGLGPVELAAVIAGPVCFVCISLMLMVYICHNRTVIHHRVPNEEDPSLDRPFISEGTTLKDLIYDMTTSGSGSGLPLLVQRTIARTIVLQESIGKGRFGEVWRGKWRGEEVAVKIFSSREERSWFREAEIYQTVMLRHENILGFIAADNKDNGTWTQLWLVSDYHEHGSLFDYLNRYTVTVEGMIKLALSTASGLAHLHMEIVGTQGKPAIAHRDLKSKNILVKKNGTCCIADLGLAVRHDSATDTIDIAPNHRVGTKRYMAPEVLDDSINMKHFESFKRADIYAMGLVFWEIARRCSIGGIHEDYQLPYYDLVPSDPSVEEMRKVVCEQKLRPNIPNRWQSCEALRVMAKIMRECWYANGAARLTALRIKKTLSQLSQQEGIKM

Structure (SMILES) | test | setting | remaining binding [%]
O=C(NCCCN1CCOCC1)c1ccc(Nc2nccc(-c3cc4ccccc4s3)n2)cc1 | binding, competition with immobilised ligand | 1 µM | 58
CCOCCn1cc(C(=O)Nc2ccc(-n3nc(-c4cccnc4)cc3C(F)(F)F)cn2)ccc1=O | cell-free assay, competition with immobilised ligand | 1 µM | 100
COc1cnc(Nc2cccc(S(N)(=O)=O)c2)nc1N1CCN(c2ccccc2)CC1 | binding, competition with immobilised ligand | 1 µM | 100
N[C@@H]1CCN(c2nccc(-c3cnn4ncccc34)n2)C1 | binding | 1 µM | 92
C=CC(=O)N1CCC(C(=O)NCC(=O)N2CCN(c3nc(-c4cnc(N)nc4C(F)F)nc(N4CCOCC4)n3)CC2)CC1 | binding, competition with immobilised ligand | 1 µM | 100
CN(C)c1nccc(-c2cnn3ncccc23)n1 | binding | 1 µM | 100
Cc1cnc(Nc2ccc(C(=O)N3CCC(N4CCCC4)CC3)cc2)nc1-c1cc2ccccc2s1 | binding, competition with immobilised ligand | 1 µM | 48
O=C(Nc1c[nH]nc1C(=O)NC1CCNCC1)c1cc(F)cc(F)c1 | binding, competition with immobilised ligand | 1 µM | 100
C[C@H]1CCN(c2nccc(-c3cnn4ncccc34)n2)C1 | binding | 1 µM | 76
O=C(N[C@H]1CCCCC/C=C\C2C[C@@]2(C(=O)O)NC(=O)[C@@H]2C[C@@H](Oc3ccncc3)CN2C1=O)OC1CCCC1 (stereo partly shown) | cell-free assay, competition with immobilised ligand | 1 µM | 100
COc1ncc2cc3ccccc3nc2c1C#N | cell-free assay, competition with immobilised ligand | 5 µM | 92
CC(C)(C)c1ccc(-c2nc(CBr)nn2-c2cccc(O)c2)cc1 | cell-free assay, competition with immobilised ligand | 10 µM | 90
O=C(c1ccc(Nc2nccc(-c3cc4ccccc4s3)n2)cc1)N1CCC(N2CCCC2)CC1 | binding, competition with immobilised ligand | 1 µM | 91
CNCc1ccccc1-c1csc([C@@H](C)Nc2nc(C)nc3cc(OC)c(OC)cc23)c1 | cell-free assay, competition with immobilised ligand | 1 µM | 74
COc1cnc(Nc2cccc(S(N)(=O)=O)c2)nc1N1CCN(c2ccccc2)C(=O)C1 | binding, competition with immobilised ligand | 1 µM | 100
CN(C)c1nccc(-c2cnc3ncccn23)n1 | binding | 1 µM | 82
Cc1c(C(=O)O)cc(-c2ccc(C3CCNCC3)cc2)c2ccc(-c3ccc(C(F)(F)F)cc3)cc12 | cell-free assay, competition with immobilised ligand | 1 µM | 89
Nc1ncc2c(n1)-c1c([nH]c3ccc(C#CC4CC4)cc13)CCCC2 | binding, competition with immobilised ligand | 1 µM | 86
c1cnn2ncc(-c3ccnc(N4CCC45COC5)n3)c2c1 | binding | 1 µM | 78
C[C@H](c1ccc(F)cc1)N(Cc1cccc(C(=O)O)c1)C(=O)c1cnc2ccccc2c1 | cell-free assay, competition with immobilised ligand | 1 µM | 96
C[C@@H]1CN(c2ccc3ncc(-c4ccc5[nH]nc(C6CC6)c5c4)n3n2)C[C@H](C)O1 | binding, competition with immobilised ligand | 50 nM | 100
COCCOc1nc(-c2ccc(Cl)nc2)nc2c1CN(C(=O)c1ncn3ccccc13)CC2 | cell-free assay, competition with immobilised ligand | 0.1 µM | 100
F[C@@H]1CCN(c2nccc(-c3cnn4ncccc34)n2)C1 | binding | 1 µM | 100
CN([C@@H]1CCc2c(CC(=O)O)c3ccccc3n2C1)S(=O)(=O)c1ccc(F)cc1 | cell-free assay, competition with immobilised ligand | 1 µM | 100
Cc1cnn2ncc(-c3ccnc(N(C)C)n3)c2c1 | binding | 1 µM | 100
